Laboratory results published in ChEMBL document CHEMBL4229356, “Synthesis and antikinetoplastid evaluation of bis(benzyl)spermidine derivatives” (Eur J Med Chem, 2018).

Legend:
Leishmania donovani [1] = experiment: Antiparasitic activity against Leishmania donovani LV9 axenic amastigotes incubated for 72 hrs by resazurin dye based assay; format: functional, organism-based; details: LV9, 72 h
How it was run: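 LV9 axenic amastigotes were derived from promastigotes in M-199 at pH 5.5, 37 °C, 5% CO2, and used in log phase. Cells at 10⁶/mL were exposed 72 h to two-fold dilutions from 100 to 0.02 μM. Resazurin was then added for 24 h in the dark and read at OD570/OD600. IC50 is relative to excipient-only controls; miltefosine was the reference.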

[2] = Cytotoxicity against mouse RAW264.7 cells assessed as reduction in cell viability after 48 hrs by resazurin assay; format: cell-based
How it was run: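 RAW 264.7 macrophages at 2.10⁴/well were preincubated 24 h, then exposed 48 h at 37 °C, 5% CO2 to two-fold dilutions in DMEM. Resazurin was added for 4 h in the dark and read at OD570/OD600. Result given as CC50.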

Leishmania donovani [3] = experiment: Antiparasitic activity against Leishmania donovani LV9 axenic intramacrophage amastigotes infected in mouse RAW264.7 cells incubated for 48 hrs by Sybr Green 1 dye based fluorescence assay; format: functional, organism-based; details: LV9, RAW264.7, 48 h
How it was run: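 RAW 264.7 cells at 2.10⁴/well were infected 24 h with axenic amastigotes at a 16:1 parasite to macrophage ratio, then extracellular parasites were removed. Cells were treated 48 h with two-fold dilutions from 100 µM. They were then lysed (freeze-thaw, proteinase K, 55 °C overnight) and total DNA read by SYBR Green I fluorescence against untreated infected cells. Result given as IC50.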

[4] = system: Trypanosoma brucei gambiense; experiment: Trypanocidal activity against Trypanosoma brucei gambiense FeoITMAP/1893 after 72 hrs by resazurin dye based assay; format: functional, organism-based; details: FeoITMAP/1893, 72 h
How it was run: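 T. b. gambiense Feo was grown in supplemented IMDM with 10% FBS. Cells at 4.10⁴/mL were exposed 72 h at 37 °C, 5% CO2 in the dark to two-fold dilutions. Resazurin (450 µM solution) was added for 6 h and read at OD570/OD600. Result given as IC50; pentamidine was the reference.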

[5] = Selectivity index, ratio of CC50 for mouse RAW264.7 cells to IC50 for Trypanosoma brucei gambiense FeoITMAP/1893; format: toxicity; details: read-out: Ratio CC50/IC50
[6] = Selectivity index, ratio of CC50 for mouse RAW264.7 cells to IC50 for Leishmania donovani LV9 axenic amastigotes incubated for 72 hrs by resazurin dye based assay; format: toxicity; details: read-out: Ratio CC50/IC50
[7] = Selectivity index, ratio of CC50 for mouse RAW264.7 cells to IC50 for Leishmania donovani LV9 axenic intramacrophage amastigotes infected in mouse RAW264.7 cells; format: toxicity, cell-based; details: read-out: Ratio CC50/IC50
[8] = target: Trypanothione reductase (Trypanosoma brucei brucei) (UniProt P39051); experiment: Inhibition of Trypanosoma brucei trypanothione reductase at 40 uM using 100 uM TS2 as substrate in presence of NADPH by spectrophotometric method relative to control
Chain of Trypanothione reductase (Trypanosoma brucei brucei) (P39051 whole entry, looked up): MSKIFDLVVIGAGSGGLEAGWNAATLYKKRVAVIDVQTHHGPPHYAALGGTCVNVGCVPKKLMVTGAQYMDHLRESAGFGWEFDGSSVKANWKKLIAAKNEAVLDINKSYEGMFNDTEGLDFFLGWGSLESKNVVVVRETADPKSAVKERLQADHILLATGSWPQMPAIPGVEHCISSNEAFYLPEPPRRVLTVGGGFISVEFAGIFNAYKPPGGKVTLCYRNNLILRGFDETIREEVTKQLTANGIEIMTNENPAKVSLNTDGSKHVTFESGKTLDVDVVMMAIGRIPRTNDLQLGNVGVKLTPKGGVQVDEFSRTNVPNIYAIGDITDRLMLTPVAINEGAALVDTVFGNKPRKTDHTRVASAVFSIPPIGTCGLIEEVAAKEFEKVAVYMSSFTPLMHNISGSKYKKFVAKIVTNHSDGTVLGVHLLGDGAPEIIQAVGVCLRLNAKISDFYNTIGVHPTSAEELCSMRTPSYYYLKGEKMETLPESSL
How it was run: (§1)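 Recombinant T. brucei TryR (5-10 mU) in 40 mM Hepes, 1 mM EDTA, pH 7.5, with 100 μM NADPH, 5% DMSO, at 25 °C. Inhibitor was fixed at 40 μM; TS2 at 100 or 40 μM started the reaction. NADPH consumption was followed at 340 nm and % inhibition taken against DMSO-matched controls. Run in triplicate, mean ± SD.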

[9] = target: Trypanothione reductase (Trypanosoma brucei brucei) (UniProt P39051); experiment: Inhibition of Trypanosoma brucei trypanothione reductase at 40 uM using 40 uM TS2 as substrate in presence of NADPH by spectrophotometric method relative to control; how it was run: as §1
Mus musculus = experiment: Toxicity in Swiss mouse assessed as death at 100 mg/kg, ip administered as single dose measured up to 30 days; format: organism-based; details: in vivo, 720 h
How it was run: (§2)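 Swiss mice infected ip with 10,000 T. b. brucei CMP trypanosomes, randomly grouped (six per batch), then given one ip dose of 100 or 10 mg/kg; controls received pentamidine, melarsamine or excipient. Parasitemia followed at days 2, 3, 4 and 30; deaths recorded by day post-treatment; efficacy as mean survival time minus that of excipient-treated controls (days ± SD).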

[10] = system: Trypanosoma brucei brucei; experiment: Antitrypanosomal activity against Trypanosoma brucei brucei CMP infected in Swiss mouse assessed as change in mean survival time at 100 mg/kg, ip administered as single dose measured up to 30 days; format: functional; how it was run: as §2
[11] = Stability in human plasma by HPLC analysis; format: ADME, cell-free; details: read-out: Stability
How it was run: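 Human plasma was diluted 10-fold in PBS and incubated with 1 mM compound solutions for 0, 2 and 12 h at 37 °C. Samples were quenched with ice-cold acetonitrile, centrifuged, filtered and analysed by C18 reversed-phase HPLC at 25 °C.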

SMILES	IC50 (Leishmania donovani [1])	CC50 at 48 h [2]	IC50 (Leishmania donovani [3])	IC50 [4]	selectivity ratio [5]	selectivity ratio at 72 h [6]	selectivity ratio [7]	inhibition [8]	inhibition [9]	Activity (Mus musculus)	Survival [10]	half-life [11]
CC(C)(C)OC(=O)NCCCCNCCCN(Cc1ccsc1)Cc1ccsc1	25.3 µM	16.4 µM	21.1 µM	1500 nM	10.9							
CC(C)(C)OC(=O)NCCCCNCCCN(Cc1ccc(-c2ccccc2)cc1)Cc1ccc(-c2ccccc2)cc1	38.5 µM	> 100 µM	41.7 µM	14400 nM	> 6.9	> 2.6	> 2.4					
NC1CCC(NCCCN(Cc2ccccc2)Cc2ccccc2)CC1 (centres undefined)	> 100 µM	7.6 µM	6.6 µM	2100 nM	3.6		1.1					
NCCCCNCCCN(Cc1ccc(F)cc1)Cc1ccc(F)cc1	70.3 µM	33.1 µM	35.8 µM	3500 nM	9.4							
CC(C)(C)OC(=O)NCCCCNCCCN(Cc1ccc2ccccc2c1)Cc1ccc2ccccc2c1	3.8 µM	4.3 µM	6.1 µM	800 nM	5.4	1.1		45%	60%			
CC(C)(C)OC(=O)NCCCCNCCCN(Cc1ccc(F)cc1)Cc1ccc(F)cc1	14.7 µM	8.7 µM	14.5 µM	2000 nM	4.3							
CC(C)(C)OC(=O)NCCCCN(CCCN(Cc1ccccc1)Cc1ccccc1)CCCN(Cc1ccccc1)Cc1ccccc1	2.5 µM	12.5 µM	1.5 µM	300 nM	41.7	5	8.3					
N=C(N)c1ccc(OCCCCCOc2ccc(C(=N)N)cc2)cc1.O=S(=O)(O)CCO.O=S(=O)(O)CCO [PENTAMIDINE ISETHIONATE]										Non-Toxic	>30 days	
CC(C)(C)OC(=O)NCCCCNCCCN(Cc1ccccc1)Cc1ccccc1	14.6 µM	12.5 µM	3.4 µM	600 nM	20.8		3.7					
NCCCCNCCCN(Cc1ccc(-c2ccccc2)cc1)Cc1ccc(-c2ccccc2)cc1	3.9 µM	4.2 µM	7.1 µM	200 nM	21	1.1						> 720 min
NC1CCC(N(CCCN(Cc2ccc(F)cc2)Cc2ccc(F)cc2)CCCN(Cc2ccc(F)cc2)Cc2ccc(F)cc2)CC1 (centres undefined)	15.7 µM	4.5 µM	4.2 µM	10400 nM			1.1					
CC(C)(C)OC(=O)NCCCCN(CCCN(Cc1ccc(F)cc1)Cc1ccc(F)cc1)CCCN(Cc1ccc(F)cc1)Cc1ccc(F)cc1	6.6 µM	12 µM	16.6 µM	1900 nM	6.3	1.8						
NCCCCNCCCN(Cc1ccsc1)Cc1ccsc1	> 100 µM	52.8 µM	59.1 µM	6100 nM	8.6							
CC(C)(C)OC(=O)NCCCCNCCCN(Cc1ccc(OCc2ccccc2)cc1)Cc1ccc(OCc2ccccc2)cc1	26.4 µM	33.3 µM	42 µM	4700 nM	7.1	1.3						
CC(C)(C)OC(=O)NCCCCNCCCN(Cc1cccc(-c2ccccc2)c1)Cc1cccc(-c2ccccc2)c1	79.5 µM	> 100 µM	> 100 µM	33900 nM	> 2.9	> 1.2						
CC(C)(C)OC(=O)NC1CCC(NCCCN(Cc2ccccc2)Cc2ccccc2)CC1 (centres undefined)	14.2 µM	5.1 µM	5.4 µM	700 nM	7.3							
NCCCCNCCCN(Cc1ccc2ccccc2c1)Cc1ccc2ccccc2c1	5 µM	4.9 µM	8.7 µM	400 nM	12.2				47%			
NCCCCNCCCN(Cc1cccc(-c2ccccc2)c1)Cc1cccc(-c2ccccc2)c1	35.7 µM	30.3 µM	27.8 µM	8700 nM	3.5		1.1					
NCCCCN(CCCN(Cc1ccccc1)Cc1ccccc1)CCCN(Cc1ccccc1)Cc1ccccc1	57.3 µM	1.2 µM	22.4 µM	900 nM	1.3							
CC(C)(C)OC(=O)NC1CCC(NCCCN(Cc2ccc(F)cc2)Cc2ccc(F)cc2)CC1 (centres undefined)	6.8 µM	4.2 µM	6.8 µM	500 nM	8.4							
Cl.Cl.NCCS[As](SCCN)c1ccc(Nc2nc(N)nc(N)n2)cc1										Non-Toxic	>30 days	
NCCCCN(CCCN(Cc1ccc(F)cc1)Cc1ccc(F)cc1)CCCN(Cc1ccc(F)cc1)Cc1ccc(F)cc1	2 µM	1.5 µM	6.5 µM	100 nM	15			30%	> 60%			
CC(C)(C)OC(=O)NC1CCC(N(CCCN(Cc2ccc(F)cc2)Cc2ccc(F)cc2)CCCN(Cc2ccc(F)cc2)Cc2ccc(F)cc2)CC1 (centres undefined)	10.2 µM	> 100 µM	17.2 µM	4200 nM	> 23.8	> 9.8	> 5.8					
